Source: PubChem BioAssay (several laboratories)
Granule exo inh – blocks lytic granule exocytosis | TALL-104 LAMP-1 surface exposure, flow cytometry; cells stimulated with thapsigargin and PMA | inhibition, % at 10 µM | actives 0.66% (n = 360,000);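 active = inhibition above about 55%, limit read from the data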
Apaf1 inhib – blocks human Apaf-1 apoptosome activity; O14727; reconstituted apoptosome caspase-3 activity, DEVD-Rh110 fluorescence; inhibition, % at 20 µM; actives 0.71% (n = 330,000); AID 489030; active = inhibition of at least 40% at 20 µM;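 note: plate controls were DMSO wells for no effect and DEVD-CHO caspase inhibitor wells for full effect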
Target sequence (O14727 whole entry, looked up): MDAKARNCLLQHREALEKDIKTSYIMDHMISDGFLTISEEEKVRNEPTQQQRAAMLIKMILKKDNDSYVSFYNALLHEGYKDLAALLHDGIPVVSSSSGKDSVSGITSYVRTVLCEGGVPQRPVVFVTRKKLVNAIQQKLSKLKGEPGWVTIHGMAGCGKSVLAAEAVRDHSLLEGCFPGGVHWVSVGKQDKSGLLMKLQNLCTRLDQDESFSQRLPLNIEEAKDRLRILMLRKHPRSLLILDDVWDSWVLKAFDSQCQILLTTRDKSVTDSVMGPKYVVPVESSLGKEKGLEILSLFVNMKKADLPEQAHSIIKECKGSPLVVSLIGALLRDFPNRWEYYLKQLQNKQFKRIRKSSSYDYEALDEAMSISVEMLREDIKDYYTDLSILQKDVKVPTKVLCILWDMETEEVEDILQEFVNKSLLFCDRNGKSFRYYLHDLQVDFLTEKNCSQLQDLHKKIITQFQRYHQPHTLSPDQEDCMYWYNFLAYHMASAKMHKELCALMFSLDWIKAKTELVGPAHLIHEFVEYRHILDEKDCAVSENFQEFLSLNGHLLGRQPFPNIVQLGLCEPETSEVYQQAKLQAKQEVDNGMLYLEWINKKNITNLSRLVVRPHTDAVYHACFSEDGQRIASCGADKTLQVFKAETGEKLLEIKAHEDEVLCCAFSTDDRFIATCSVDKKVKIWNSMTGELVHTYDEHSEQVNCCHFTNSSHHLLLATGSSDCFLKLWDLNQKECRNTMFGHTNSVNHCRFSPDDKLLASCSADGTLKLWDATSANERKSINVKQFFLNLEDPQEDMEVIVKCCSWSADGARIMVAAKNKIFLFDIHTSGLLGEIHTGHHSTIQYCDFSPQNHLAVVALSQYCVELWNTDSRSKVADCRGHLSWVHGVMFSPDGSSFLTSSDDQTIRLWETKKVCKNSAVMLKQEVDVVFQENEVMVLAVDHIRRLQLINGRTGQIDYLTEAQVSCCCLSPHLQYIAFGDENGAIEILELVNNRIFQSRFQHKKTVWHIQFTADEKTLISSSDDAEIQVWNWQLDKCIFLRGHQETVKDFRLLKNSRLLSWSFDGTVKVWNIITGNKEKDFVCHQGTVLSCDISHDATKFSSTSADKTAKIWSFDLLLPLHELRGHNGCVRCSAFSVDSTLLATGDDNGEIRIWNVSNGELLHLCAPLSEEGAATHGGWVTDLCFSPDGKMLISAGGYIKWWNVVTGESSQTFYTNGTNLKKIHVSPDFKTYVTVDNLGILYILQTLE
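Material: reconstituted apoptosome with Apaf-1, cytochrome c, caspase-9, procaspase-3, dATP. Technique: Rh110 fluorescence intensity. Buffer or medium: pH 7.5 Hepes buffer with CHAPS, BSA, DTT. Times: 30 min plus 50 min, RT.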
UBC13 polyUb – blocks human UBC13 polyubiquitin chain formation; P61088; TR-FRET; inhibition, % at 20 µM; actives 0.47% (n = 330,000); in the data active = inhibition above about 45%, passing the limit was not always enough
hiPSC survival – enhancers of human iPSC single-cell survival. survival enhancement, % at 20 µM. hiPSC single-cell survival, ATPlite luminescence; 100% = ROCK inhibitor wells, 0% = DMSO. actives 0.044% (n = 360,000); in the data active = survival enhancement above about 18%;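 note: cells exposed to compounds for 16 hours before the ATP read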
beta cell repl – induces beta-cell replication in MIN6 cells | MIN6 cells proliferation, ATPlite luminescence, 48 h; cells starved in 0.2% serum; 100% = growth in 10% serum | actives 0.29% (n = 330,000) | proliferation, % at 10 µM;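 active = compounds whose signal lies at least 3.5 SD above the mean of all wells on their plate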;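 note: 0% = DMSO-treated cells in low-serum medium and 100% = 10% serum control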
MPTP block – inhibitors of mitochondrial permeability transition pore; isolated mouse mitochondria, Ca2+ swelling absorbance, 30 min; inhibition, % at 10 µM; actives 1.4% (n = 360,000); AID 602449;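 active = inhibition of 50% or more, scaled per plate between neutral and stimulator controls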;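 note: 0% = DMSO wells given calcium and 100% = 1 mM EGTA wells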
An asterisk follows results filed as active; x = no result given. Sampled rows, rich in hits. Any-hit rate of the full collection: about 3%.

SMILES	Granule exo inh	Apaf1 inhib	UBC13 polyUb	hiPSC survival	beta cell repl	MPTP block
Cc1ccc(S(=O)(=O)N2C[C@H]3C(=O)C[C@@H](c4cccc(Cl)c4)N(S(=O)(=O)c4ccc(C)cc4)[C@H]3C[C@H]2c2ccccc2)cc1	7.6	x	x	-1.3	x	0.0
CN(C)CCOC1c2ccccc2CCc2ccc3ccccc3c21 (configuration not stated)	28.4	3.4	20.4	-0.5	-4.3	-1.7
CCOC(=O)[C@]12CCCC=C1N(CCc1ccc(OC)c(OC)c1)C(=O)[C@H](CC(=O)NCC13CC4CC(CC(C4)C1)C3)C2	4.5	x	x	x	x	0.9
Cc1cccn2c(NC(=O)c3ccccc3F)c(-c3ccccc3)nc12	-7.8	2.8	-0.6	0.1	-3.4	-0.7
COc1ccc(OC)c(S(=O)(=O)NC2CCN(Cc3ccccc3)CC2)c1	7.0	-13.9	-3.6	-0.6	-1.7	1.9
O=C(Cc1csc(Nc2nc(=S)[nH]c3ccccc23)n1)NCCCN1CCN(c2ccccc2F)CC1	84.4*	1.7	-5.7	-0.8	-6.6	0.1
O=C1N(c2ccccc2)CCN1c1ccccc1	-6.6	-4.9	-5.5	-0.5	-4.4	2.3
COc1ccc(S(=O)(=O)NNS(=O)(=O)c2ccc(OC)c(OC)c2)cc1OC	16.0	x	x	1.2	x	0.2
O=S(=O)(NCC(O)c1ccccc1)c1cc(Cl)sc1Cl (configuration not stated)	0.5	7.9	3.4	0.0	0.7	1.7
COCCC(=O)N1CCC(Oc2ccc(C(=O)N3CCCCC3COC)cc2)CC1 (configuration not stated)	-8.1	-1.4	-3.3	-0.1	-1.6	-2.8
COC1=C(C)C(=O)C2=C(C1=O)C1C3CC4=C(C(=O)C(OC)=C(C)C4=O)C(CNC(=O)C(C)=O)N3C(C#N)C(C2)N1C (configuration not stated)	74.5*	x	x	-2.7	x	0.9
Cc1cc2oc(C(=O)N(Cc3ccccc3)c3ccccn3)cc(=O)c2cc1Cl	56.7*	14.5	4.6	3.7	-3.3	4.6
Cc1ccc(S(=O)(=O)N(C(=O)c2ccncc2)c2ccc(OC(=O)c3ccncc3)c3ccccc23)c(C)c1	99.5*	18.2	-0.4	-3.9	-4.5	-3.4
CN(Cc1ccccc1)C(=O)CN1CCN(S(=O)(=O)c2ccccc2F)CC1	-8.0	x	x	26.4*	x	-2.0
CC12CCCCC1C(C(N)=O)C(=O)O2 (configuration not stated)	-6.3	x	x	1.9	x	2.8
Cc1ccc(SCc2c(C(=O)N/N=C/c3ccccc3)nnn2-c2nonc2N)cc1	84.6*	5.4	2.7	1.3	-4.0	5.0
COc1ccc(C(CNC(=O)c2cccc(NS(=O)(=O)c3ccccc3)c2)N2CCCC2)cc1 (configuration not stated)	7.3	x	x	0.7	x	-1.7
CCC(Sc1ccc2nnc(-c3cccnc3)n2n1)C(=O)O (configuration not stated)	13.9	8.9	4.6	23.1*	-3.2	-1.2
Cc1ccc(NC(=O)NCC2CC2(Cl)Cl)cc1 (configuration not stated)	-1.7	6.3	0.7	1.1	-0.8	-0.3
Cc1cn([C@H]2C[C@H](O)[C@@H](CCC(=O)NCCN3CCCCC3)O2)c(=O)[nH]c1=O	-1.0	3.4	x	-1.8	x	3.5
COc1ccc(Oc2c(OC)cc([N+](=O)[O-])c3ncccc23)cc1	3.0	x	x	-0.9	x	-0.6
COc1ccc(-n2c(C)c([N+](=O)[O-])c3ccc(O)c(CN4CCCCC4)c32)cc1	63.3*	19.0	-5.2	2.2	-3.8	-0.1
Cc1ccc(NC(=O)C(OC(=O)c2cc(C)oc2C)c2ccccc2)cc1 (configuration not stated)	4.3	11.4	5.6	1.0	-1.8	2.7
CC(=O)N1CCc2c(sc(NC(=O)CS(=O)(=O)c3ccc(F)cc3)c2C(N)=O)C1	-4.3	-0.2	-8.0	0.4	2.4	-1.8
Cc1ccnc(N2C(=O)c3cccc4c([N+](=O)[O-])ccc(c34)C2=O)c1	77.3*	3.8	-69.8	7.2	-4.3	2.4
SMILES	Granule exo inh	Apaf1 inhib	UBC13 polyUb	hiPSC survival	beta cell repl	MPTP block
CCOc1cc(/C=C2/C(=O)ON=C2C)ccc1OCc1ccccc1F	77.9*	-10.1	-13.1	-1.7	-4.7	-0.9
CC(O)(c1ccc(F)c(F)c1)c1nc(-c2cc(F)cc(F)c2)cs1 (configuration not stated)	1.4	x	x	-1.2	x	3.9
CCNC(=O)NC(=O)c1csc([N+](=O)[O-])c1	-2.4	-6.2	-0.7	-0.7	-1.6	3.1
Cc1cc(C)c(O)c(-c2cc(C(=O)NCCc3ccc(S(N)(=O)=O)cc3)[nH]n2)c1	63.2*	1.8	8.5	0.4	-1.1	2.0
CCOc1ccc(S(=O)(=O)Nc2ccc(C(=O)N3CCCC3)cc2)cc1C(N)=O	1.8	1.2	-10.1	-0.3	-3.2	-1.1
Cc1ccc(NC(=O)C2CCCN2C(=O)OCc2ccccc2)c(O)c1 (configuration not stated)	0.2	-3.6	3.1	-0.2	-1.6	0.1
CCC(C)N(C(=O)COc1ccc(Cl)c2cccnc12)C1CCS(=O)(=O)C1 (configuration not stated)	-10.3	5.7	55.3*	-0.3	-2.1	-0.2
CCCOC(=O)Oc1ccc2c(=O)c(Oc3cc(C)cc(C)c3)coc2c1	9.7	23.9	5.0	25.3*	-3.3	15.6
O=C(CSCc1ccc(Br)cc1)N=Nc1c(O)[nH]c2ccccc12	4.6	-10.0	-4.2	-0.8	8.7*	5.1
Oc1ccc(-c2onc(C(F)(F)F)c2-c2cscn2)c(O)c1	-8.4	-5.0	13.8	19.6*	-3.0	1.2
COc1ccc(/C=C2\SC(=S)N(CCCC(=O)N3CCN(C)CC3)C2=O)cc1	62.7*	16.8	-6.2	-0.4	-1.4	0.0
Cn1c(=O)cc(OCC(=O)NCCCN2CCN(c3ccccc3F)CC2)c2ccccc21	-0.5	0.9	-10.8	-0.4	4.8	-2.8
COC1=C(OC)C(=O)C(Sc2ccc3ccccc3c2)=CC1=O	85.7*	x	x	3.5	x	11.3
COc1ccc(CCNC(=O)Nc2cccc([N+](=O)[O-])c2)cc1OC	-2.5	6.6	0.4	3.4	-1.7	0.2
O=C1CC[C@@H]2CC3(C[C@@H]4CCN1[C@H]24)Nc1cc(Cl)ccc1NC3=NC1CCCCC1 (some centres not stated)	43.5	x	x	1.6	x	-0.6
CCOC(=O)C1CCCN(C(=O)Cn2sc3nc(C)cc(C)c3c2=O)C1 (configuration not stated)	84.4*	0.9	-20.9	1.9	-6.3	-3.1
C=C(C)C(=O)Nc1cccc(C2=NOC3(C2)C[C@@H](C(N)=O)N(C(=O)c2cc([N+](=O)[O-])cc([N+](=O)[O-])c2)C3)c1 (some centres not stated)	63.6*	-38.9	-27.5	-1.2	-1.7	-0.4
COc1ccc(NC(=O)/C(C#N)=C/c2ncc([N+](=O)[O-])n2C)c(OC)c1	97.0*	-5.0	-17.9	-0.2	-2.4	-0.5
Cc1sc2ccc3sccc3c2[n+]1C	83.1*	-2.6	-2.4	-4.3	-5.7	1.5
Cc1[nH]c2ccc(-c3nnc(SCC(=O)NCc4ccco4)n3Cc3ccccc3)cc2c1C	87.0*	21.0	1.0	-0.4	1.1	2.3
CN(CCOc1ccccc1)C(=O)c1ccc(N2CCCC2)c([N+](=O)[O-])c1	-0.7	12.3	-20.1	0.6	0.2	1.2
N#Cc1ccc(C(=O)OCCCc2cc3ccccc3c(=O)o2)cc1	29.0	2.8	-13.7	-0.8	2.3	0.4
Cc1cc(=O)n2nc(N3CCCC(C(=O)Nc4cccc(C)c4C)C3)sc2n1 (configuration not stated)	1.8	x	x	-1.4	x	-0.8
